Source: article PMC6370590 (European journal of pharmaceutical sciences : official …, 2018)
Values belong to the compound of their own block, whether it stands above or below them.

Columns and labels:
[1] = target: T1, SUMO hTDP2^cat (Homo sapiens, UniProt O95551); assay: SUMO hTDP2^cat fluorescence-based biochemical assay
T1 sequence (O95551 110-362): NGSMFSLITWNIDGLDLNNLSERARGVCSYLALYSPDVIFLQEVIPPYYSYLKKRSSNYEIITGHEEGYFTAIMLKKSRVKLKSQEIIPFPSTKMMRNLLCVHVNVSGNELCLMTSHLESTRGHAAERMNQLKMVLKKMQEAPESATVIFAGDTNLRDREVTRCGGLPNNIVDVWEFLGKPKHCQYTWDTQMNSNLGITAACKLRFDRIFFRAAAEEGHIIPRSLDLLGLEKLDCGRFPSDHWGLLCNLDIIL

[2] = target: T2, 14M_zTDP2^cat (humanized zebrafish TDP2 catalytic domain) (Danio rerio, UniProt Q5XJA0, A139S/C239T/C322L/D120S/K240R/K309Q/K314L/L136N/P317T/R321K/S320C/T315G/V316I/V319A/Y318A); assay: 14M_zTDP2^cat fluorescence-based biochemical assay; settings: for LE (ligand efficiency): LE = 1.4 x pIC50 / HAC; for LELP (ligand efficiency dependent lipophilicity): LELP = LE / cLogP as printed; for LLE (lipophilic ligand efficiency): LLE = pIC50 - cLogP; for TDP2 inhibition, SAR statement: compared with hit 11a
T2 sequence (Q5XJA0 120-369 D120S/L136N/A139S/C239T/K240R/K309Q/K314L/T315G/V316I/P317T/Y318A/V319A/S320C/R321K/C322L): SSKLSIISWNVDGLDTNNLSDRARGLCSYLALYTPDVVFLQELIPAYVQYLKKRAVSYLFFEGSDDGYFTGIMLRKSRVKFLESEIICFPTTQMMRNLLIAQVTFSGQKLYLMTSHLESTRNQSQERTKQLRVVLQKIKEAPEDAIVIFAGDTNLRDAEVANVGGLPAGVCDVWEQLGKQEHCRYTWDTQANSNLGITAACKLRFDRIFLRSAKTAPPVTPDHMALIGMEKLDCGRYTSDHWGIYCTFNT
Procedure, shortened: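 Humanized zebrafish TDP2 catalytic domain (residues 120–369), 6.25 pM final, pre-incubated 10 min with test compound in pH 7.4 Tris buffer (10 mM MgCl₂, 80 mM KCl, 0.05% Tween-20, 1 mM DTT). Reaction started with 1 μM (final) FAM-phosphotyrosyl-GATCT-BHQ-1 substrate at 25 °C. Fluorescence ([…]) read kinetically over 60 min. % inhibition normalised to DMSO and no-enzyme controls. IC₅₀ fitted from 10–12 concentrations.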

Compound: CCOc1ccc2nc(NC(=N)N)nc(C)c2c1 [Compound 11b, 1-(6-Ethoxy-4-methylquinazolin-2-yl) guanidine]
TDP2 inhibition, SAR statement [2]: did not interfere significantly with the activity

Compound: Cc1nc(NC(=N)N)nc2ccc(Cl)cc12.Cl [Compound 11c, 1-(6-Chloro-4-methylquinazolin-2-yl) guanidine hydrochloride]
inhibitory activity ([2]; up to 200 µM, vs. 11a): abrogated completely the inhibitory activity

Compound: COc1ccccc1-c1nn2c(-c3ccco3)nnc2s1 [Compound 19b, 3-(Furan-2-yl)-6-(2-methoxyphenyl)-[1,2,4]triazolo[3,4-b][1,3,4]thiadiazole]
TDP2 inhibition ([2]; concentrations up to 100 µM): did not exhibit significant TDP2 inhibition

The remaining lines, values ahead:

IC50 [1]: 113 ± 10 µM
LE (ligand efficiency) [2]: 0.32
LELP (ligand efficiency dependent lipophilicity) [2]: 4.9
LLE (lipophilic ligand efficiency) [2]: 2.3
Compound: COc1ccc2nc(NC(=N)N)nc(C)c2c1 [Compound 11a, 1-(6-Methoxy-4-methylquinazolin-2-yl) guanidine]

fold increase in potency over the original HTS hit 11a ([1]; ratio of IC50 values): 6.4 fold
Compound: COc1ccc2nc(Nc3nc(C)c(C)c(=O)[nH]3)nc(C)c2c1 [Compound 12a, 2-((6-Methoxy-4-methylquinazolin-2-yl)amino)-5,6-dimethylpyrimidin-4(3H)-one]

TDP2 inhibition, SAR statement [2]: no inhibition was observed
Compound: COc1ccc2nc(NC(=N)N)[nH]c(=O)c2c1 [Compound 15, 1-(6-Methoxy-4-oxo-3,4-dihydroquinazolin-2-yl)guanidine]

LE (ligand efficiency) [2]: 0.30
LELP (ligand efficiency dependent lipophilicity) [2]: 14
LLE (lipophilic ligand efficiency) [2]: 0.29
Compound: Cc1ccc(-c2nn3c(-c4ccco4)nnc3s2)cc1C [Compound 19a, 6-(3,4-Dimethylphenyl)-3-(furan-2-yl)-[1,2,4]triazolo[3,4-b][1,3,4] thiadiazole]
